In one series the test system is MDA-MB-231. The series can be described thus: Cytotoxicity against human MDA-MB-231 cells assessed as reduction in cell growth at 1 uM incubated for 48 hrs by BrdU cell proliferation assay. Type of series: functional, cell-based. A digest of the protocol:
(§1)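 48 h exposure to 1 μM, with DMSO vehicle (≤0.01%) and doxorubicin (1 μM) controls, then BrdU added for 2 h at 37 °C before fixation, DNA denaturation and colorimetric immunoassay of BrdU incorporation. Plating was 8 × 10^3 cells/well for MCF-10A and 5 × 10^3 cells/well for MDA-MB-231. Technical replicates were n = 6 for MDA-MB-231 and n = 5 for MCF-7 and MCF-10A; one-way ANOVA with Tukey's test.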

The next series deals with MCF-10A. The series can be described thus: Cytotoxicity against human MCF-10A cells assessed as reduction in cell growth at 1 uM incubated for 48 hrs by BrdU cell proliferation assay. Type of series: toxicity, cell-based. The gist of the method: as §1
Another series deals with MCF7. The series can be described thus: Cytotoxicity against human MCF7 cells assessed as reduction in cell growth at 1 uM incubated for 48 hrs by BrdU cell proliferation assay. Type of series: functional, cell-based. The gist of the method: as §1
For series [1], the species on record is Homo sapiens. The series can be described thus: Selectivity index, ratio of IC50 for inhibition of CYP2D6 in human liver microsomes to IC50 for inhibition of CYP19A1 in human JEG-3 cells. The format is cell-based. The gist of the method: (§2)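 The CYP isoform IC50 was measured in human liver microsomes with an isoform-specific probe substrate. […] Tritiated water was charcoal-cleared and counted, then normalised to BCA protein, in triplicate. The index is the ratio of the isoform IC50 to the CYP19A1 IC50.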

The species named for series [2] is Homo sapiens. The series can be described thus: Selectivity index, ratio of IC50 for inhibition of CYP1A2 in human liver microsomes to IC50 for inhibition of CYP19A1 in human JEG-3 cells. Type of series: cell-based. The gist of the method: as §2

Molecules are shown by their SMILES. The source made the active and inactive calls. The calls are words filed in the database; no cut-off is given here.

As to `COc1ccc2cc(C(O)(c3ccc(Cl)cc3)c3cccnc3)oc2c1` (centres undefined), the result in the series on MDA-MB-231 and in the series on MCF7 was inactive. Moreover, the Activity entry in the series on MCF-10A is reported as “Non-Toxic”.

In the case of `COc1ccc2cc(C(O)(c3ccc(F)cc3)c3cccnc3)oc2c1` (centres undefined), the result with MDA-MB-231 and with MCF7 was inactive. Besides, the Activity result in the series with MCF-10A is “Non-Toxic”.

Consider `COc1ccc2cc(C(O)(c3ccc(Br)cc3)c3cccnc3)oc2c1` (centres undefined), for which the outcome in the series on MDA-MB-231 and in the series with MCF7 was inactive. Also, in the series with MCF-10A, the Activity result is listed as “Non-Toxic”.

Turning to `COc1ccc2cc(C(O)(c3cccnc3)c3ccc(Cl)cc3Cl)oc2c1` (centres undefined), the outcome in the series on MDA-MB-231 and in the series with MCF7 was inactive. Besides, the Activity result in the series on MCF-10A was “Non-Toxic”.

For the molecule `CC#CCOc1ccc2cc(C(O)(c3ccc(Cl)cc3)c3cccnc3)oc2c1` (centres undefined), the outcome with MDA-MB-231 and in the series with MCF7 was inactive. Also, in the series with MCF-10A, the Activity entry is “Non-Toxic”.

On to `COc1cccc2c1C(=O)c1c(O)c3c(c(O)c1C2=O)C[C@@](O)(C(=O)CO)C[C@@H]3O[C@H]1C[C@H](N)[C@H](O)[C@H](C)O1` [DOXORUBICIN], for which the outcome with MDA-MB-231 and in the series with MCF7 was inactive. Also, the Activity result in the series on MCF-10A is recorded as “Not Active”.

`CC#CCOc1ccc2cc(C(O)(c3ccc(Br)cc3)c3cccnc3)oc2c1` (centres undefined): the result with MDA-MB-231 and in the series with MCF7 was inactive. Further, the Activity entry with MCF-10A was “Non-Toxic”. The Ratio IC50 in the series filed under Homo sapiens [1] and in the series filed under Homo sapiens [2] was 30100 throughout.

Turning to `CCC#CCOc1ccc2cc(C(O)(c3ccc(Cl)cc3)c3cccnc3)oc2c1` (centres undefined), the outcome with MDA-MB-231 and with MCF7 was inactive. In the series with MCF-10A, the Activity entry is recorded as “Not Active”.

For the molecule `CCC#CCOc1ccc2cc(C(O)(c3ccc(Br)cc3)c3cccnc3)oc2c1` (centres undefined), the result with MDA-MB-231 and with MCF7 was inactive. The Activity entry in the series with MCF-10A is reported as “Not Active”.

The record behind these values is ChEMBL document CHEMBL5230170, “Pyridine based dual binding site aromatase (CYP19A1) inhibitors” (RSC Med Chem, 2023).
